From ChEMBL document CHEMBL1125824, “New pepstatin analogues: synthesis and pepsin inhibition” (J Med Chem, 1991) come the findings set out here.

Assay [1] deals with T1, Pepsin A (Sus scrofa, UniProt P00791). The assay can be described thus: Compound was measured for the inhibition of pepsin hydrolysis of hemoglobin. In a few lines: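 Porcine pepsin acting on hemoglobin substrate (0.5% solution) with inhibitor in 0.02 M KCl–HCl, pH 2.0. Substrate and inhibitor were preincubated 3 min at 37 °C, then enzyme was added for 27 min at 37 °C. The reaction was quenched with 1.5 M perchloric acid, protein was spun out, and A280 was read minus a no-enzyme blank. Four replicates at ≥5 concentrations; IC50 from % inhibition vs log concentration.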

Assay [2] addresses T1, Pepsin A. The assay can be described thus: Compound was measured for the apparent inhibition constant at pepsin. In a few lines: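 Apparent Ki from the pepsin–hemoglobin assay: pH 2.0 KCl–HCl buffer, 30 min total at 37 °C, perchloric acid quench, A280 of supernatant minus blank. IC50 came from % inhibition vs log [inhibitor], four replicates at ≥5 concentrations. Ki(app) was calculated as IC50 − 0.5[E]0, where [E]0 is the enzyme concentration.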

SMILES strings stand for the structures.

T1 sequence (P00791 whole entry): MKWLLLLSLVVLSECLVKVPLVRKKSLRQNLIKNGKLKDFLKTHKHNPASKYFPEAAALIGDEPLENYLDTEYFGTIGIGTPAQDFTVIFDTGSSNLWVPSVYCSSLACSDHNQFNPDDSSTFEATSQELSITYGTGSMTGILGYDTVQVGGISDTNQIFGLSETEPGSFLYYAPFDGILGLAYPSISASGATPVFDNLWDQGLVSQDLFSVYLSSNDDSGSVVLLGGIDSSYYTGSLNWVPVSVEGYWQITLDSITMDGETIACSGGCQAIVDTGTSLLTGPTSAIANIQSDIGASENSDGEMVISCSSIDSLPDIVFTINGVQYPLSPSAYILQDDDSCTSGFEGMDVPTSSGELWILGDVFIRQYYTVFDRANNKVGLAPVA

As usually defined, the IC50 is the midpoint of a concentration-inhibition curve. Low readings indicate inhibition by little substance, high ones a need for much substance. Consider `CC(C)[C@H](NC(=O)OCc1ccccc1)C(=O)N[C@H](C(=O)NC(c1ccc(O)cc1)C(O)CC(=O)O)C(C)C` (stereo partly specified), for which the IC50 in assay [1] turned out to be 1130 µM. The Ki in assay [2] came out at 1130 µM. In turn, `CCCCC(NC(=O)[C@@H](NC(=O)[C@@H](NC(=O)OCc1ccccc1)C(C)C)C(C)C)C(O)CC(=O)O` (stereo partly specified) gave an IC50 in assay [1] of 0.01 µM. Consider `CC(C)[C@H](NC(=O)OCc1ccccc1)C(=O)N[C@H](C(=O)NC(c1ccccc1)C(O)CC(=O)O)C(C)C` (stereo partly specified), for which, in assay [1], the midpoint of inhibition, the IC50, lay at 0.42 µM. Moreover, the Ki in assay [2] was 0.41 µM.

In assay [1], `CC(C)CC(NC(=O)[C@@H](NC(=O)[C@H](NC(=O)OCc1ccccc1)C(C)C)C(C)C)C(O)CC(=O)O` (stereo partly specified) had an IC50 of 39.4 µM. In assay [2], the Ki turned out to be 39.4 µM. Consider `CCCCC(NC(=O)[C@@H](NC(=O)[C@H](NC(=O)OCc1ccccc1)C(C)C)C(C)C)C(O)CC(=O)O` (stereo partly specified), for which the midpoint of inhibition in assay [1], the IC50, lay at 17.7 µM. For the same compound, in assay [2], the Ki came out at 17.7 µM.

`CC(C)CC(NC(=O)[C@@H](NC(=O)[C@@H](NC(=O)OCc1ccccc1)C(C)C)C(C)C)C(O)CC(=O)O` (stereo partly specified): the IC50 in assay [1] was found to be 0.2 µM. In assay [2], the Ki amounted to 0.19 µM.

Regarding `CC(C)[C@H](NC(=O)[C@H](NC(=O)OCc1ccccc1)C(C)C)C(=O)NC(c1ccc(O)cc1)C(O)CC(=O)O` (stereo partly specified), the midpoint of inhibition in assay [1], the IC50, lay at 1540 µM. For the same compound, in assay [2], the Ki is 1540 µM. Regarding `CC(C)[C@H](NC(=O)[C@H](NC(=O)OCc1ccccc1)C(C)C)C(=O)NC(c1ccccc1)C(O)CC(=O)O` (stereo partly specified), half-maximal inhibition in assay [1] (IC50) was put at 346 µM. The Ki in assay [2] amounted to 346 µM.

Consider `CC(C)CC(=O)N[C@H](C(=O)N[C@H](C(=O)N[C@@H](CC(C)C)[C@@H](O)CC(=O)N[C@@H](C)C(=O)N[C@@H](CC(C)C)[C@@H](O)CC(=O)O)C(C)C)C(C)C` [PEPSTATIN], for which the IC50 in assay [1] is 0.007 µM. This lies in the single-digit nanomolar range.
